# KCNQ1 pot: potentiators or activators of KCNQ1 channel, primary screen, cell-based, thallium flux, high-throughput; B-score at 10 µM; 310,000 compounds, 0.35% hits; CHO-K1 KCNQ1, thallium flux FluxOR fluorescence; stronger effect = higher value; Potassium voltage-gated channel subfamily KQT member 1 (Homo sapiens), P51787;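 active means fluorescence ratio B-score, a plate-corrected score, at least three library SD, with initial intensity B-score within 5 SD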
#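 assay system = CHO-K1 cells stably expressing KCNQ1 | medium = assay buffer, equal DMSO in all wells | timing = 37 °C overnight plating, 90-min dark dye load, 20-min compound pretreatment | measured by = kinetic FluxOR thallium fluorescence, 10-s 1-Hz baseline, 110-s post-stimulus read | measure = fluorescence change relative to baseline, converted to B score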
# KCNQ1 inh: inhibitors of human KCNQ1 channel, primary screen, cell-based, thallium flux, high-throughput; Potassium voltage-gated channel subfamily KQT member 1 (Homo sapiens), P51787; CHO-K1 KCNQ1, FluxOR thallium flux fluorescence; stronger effect = higher value; B-score at 10 µM; 310,000 compounds, 1.3% hits; AID 2642, 2010;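 active means compounds whose thallium flux B-score, printed positive for inhibition, exceeds three library SD while starting fluorescence stays within three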;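 further: channel opened by potassium depolarization with thallium stimulus after 20 min compound exposure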
# hERG protect: hERG rescue from dofetilide block, primary screen, cell-based, CHO-hERG, FluxOR thallium flux, dofetilide IC70; Voltage-gated inwardly rectifying potassium channel KCNH2 (Homo sapiens), Q12809; dofetilide IC70 present; activation (rescue from dofetilide block), less the hit threshold, % at 10 µM; 310,000 compounds, 0.51% hits; AID 1511, 2009;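 active means activation above the mean of controls blocked by dofetilide plus 5 SD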;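 further: thallium influx through hERG after potassium depolarization seen as dye fluorescence rise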
# KCC2 mod: KCC2 cotransporter modulators, thallium flux, primary screen, cell-based, HEK293 KCC2, FluoZin-2 fluorescence, MLSMR | KCC2 cells, thallium flux FluoZin-2 fluorescence | B-score of Tl+ flux slope (higher = more flux/activation; lower = inhibition) at 10 µM | 190,000 compounds, 2.2% hits | Solute carrier family 12 member 5 (Homo sapiens), Q9H2X9 | AID 1456, 2008;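 active means thallium flux slope and its plate-corrected score both differing from the plate sample mean at a set confidence after two filtering rounds, in either direction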;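 further: slope of fluorescence scaled to starting intensity during 10 to 20 s after thallium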
# Target sequence (Q9H2X9 whole entry, looked up): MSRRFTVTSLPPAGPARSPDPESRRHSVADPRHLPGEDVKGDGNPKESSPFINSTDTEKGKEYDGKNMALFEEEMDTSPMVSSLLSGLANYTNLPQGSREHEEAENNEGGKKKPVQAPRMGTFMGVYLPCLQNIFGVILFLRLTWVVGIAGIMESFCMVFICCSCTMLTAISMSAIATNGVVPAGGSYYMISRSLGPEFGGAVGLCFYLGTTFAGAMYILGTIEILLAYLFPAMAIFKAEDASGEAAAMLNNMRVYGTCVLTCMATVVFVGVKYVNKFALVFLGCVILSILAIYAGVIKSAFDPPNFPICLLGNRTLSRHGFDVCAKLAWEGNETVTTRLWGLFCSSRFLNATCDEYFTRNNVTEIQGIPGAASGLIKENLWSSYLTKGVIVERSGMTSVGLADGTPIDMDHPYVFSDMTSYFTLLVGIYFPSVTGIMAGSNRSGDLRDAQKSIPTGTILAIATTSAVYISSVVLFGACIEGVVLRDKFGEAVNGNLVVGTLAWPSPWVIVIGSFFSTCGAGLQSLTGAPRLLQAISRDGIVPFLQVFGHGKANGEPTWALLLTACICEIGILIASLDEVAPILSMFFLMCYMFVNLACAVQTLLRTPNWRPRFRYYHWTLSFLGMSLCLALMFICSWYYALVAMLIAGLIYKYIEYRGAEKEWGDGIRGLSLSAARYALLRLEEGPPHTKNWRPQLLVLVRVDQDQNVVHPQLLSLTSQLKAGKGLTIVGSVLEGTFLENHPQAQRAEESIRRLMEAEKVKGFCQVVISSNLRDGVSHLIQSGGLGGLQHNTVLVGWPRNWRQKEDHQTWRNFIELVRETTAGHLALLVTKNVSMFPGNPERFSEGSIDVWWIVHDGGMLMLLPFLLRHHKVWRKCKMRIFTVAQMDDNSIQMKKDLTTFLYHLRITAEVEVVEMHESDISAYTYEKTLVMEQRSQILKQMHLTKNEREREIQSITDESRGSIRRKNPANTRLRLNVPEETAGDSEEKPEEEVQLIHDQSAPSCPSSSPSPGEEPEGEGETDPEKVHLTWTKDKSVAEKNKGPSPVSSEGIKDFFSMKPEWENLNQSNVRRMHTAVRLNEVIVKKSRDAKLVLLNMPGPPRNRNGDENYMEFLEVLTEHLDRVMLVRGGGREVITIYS
# KCNK9 block: KCNK9 potassium channel inhibitors, primary screen, HEK293 cells, thallium flux; Potassium channel subfamily K member 9 (Homo sapiens), Q9NPC2; FluxOR thallium flux fluorescence; stronger effect = lower value; B-score at 10 µM; 310,000 compounds, 1.2% hits; AID 488922, 2010;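 active means ratio B-score over 3 SD below the library mean, with starting fluorescence within 5 SD of its mean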;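 further: negative B-score means less thallium flux so channel inhibition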
# KCNK3 inh: human KCNK3 channel inhibitors, primary screen, CHO cells, FluxOR thallium flux, B-score; Potassium channel subfamily K member 3 (Homo sapiens), O14649; FluxOR fluorescence; stronger effect = lower value; B-score at 10 µM; 340,000 compounds, 0.84% hits;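 active means B-score under library mean minus 4 SD, starting fluorescence ratio at most library mean plus 5 SD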;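 further: more negative B-score means stronger inhibition of thallium flux through KCNK3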
# * hit, by the source's call; i = inactive; nt = no result shown. The list is not random: actives were taken first. Their share in the collection is about 4.1%.
SMILES,KCNQ1 pot,KCNQ1 inh,hERG protect,KCC2 mod,KCNK9 block,KCNK3 inh
N/C(=N\O)c1cn(Cc2ccccc2Cl)c2ccccc12,i,i,-12,nt,i,i
O=C(Cn1cnc2c(NCc3ccccc3)ncnc21)NCc1ccc2[nH]ccc2c1,nt,nt,nt,nt,nt,i
COc1ccccc1-c1nc(SCC(=O)N(C)c2ccccc2)c2c(=O)n(C)c(=O)n(C)c2n1,i,i,-26,0.52,i,i
CCCCNC(=O)c1sc(=S)n2c1[nH]c(=O)c1ccc(C(=O)NCCc3ccc(OC)c(OC)c3)cc12,i,i,-20,nt,i,-10*
CCOc1cc(C(=O)NC)cc(OCC)c1OCC,i,i,9.7*,0.052,i,i
O=C(Nc1ccccc1)/C(=C/c1ccccc1)c1ccccc1,i,i,-11,-0.1,-7*,i
c1ccc2c(c1)oc1c(N3CCN(Cc4ccc5c(c4)OCO5)CC3)ncnc12,i,i,-17,0.8,i,-9.5*
Cc1ccc(-c2noc(N=O)c2NO)cc1,i,i,-17,1.5,-7.1*,i
S=c1[nH]nc(-c2ccco2)n1/N=C/c1ccc(Cl)cc1Cl,i,i,-6,16*,i,i
CCNC(=S)N/N=C1\CCCCc2ccccc21,i,i,1,6.6*,i,i
COC(=O)N=Nc1c(O)n(Cc2ccccc2)c2ccccc12,i,i,-12,0.37,i,i
N=C1/C(=C/c2cccs2)C(=O)N=C2SN=C(SCc3ccccc3)N12,i,i,-10,32*,i,i
CCOc1ccc2c3c(c(=O)oc2c1OCC)CCCC3,i,i,-4,-1,-7.3*,i
CN(C)CCCN1C(=O)c2oc3ccc(F)cc3c(=O)c2C1c1cccnc1 (centres undefined),i,i,-6,1.3,i,i
O=C(OCC(=O)N1CCN(c2ccccc2)CC1)c1cnc(Cl)c(Cl)c1,i,i,9.4*,-0.55,i,nt
O=C(c1cc(NC(=O)C23CC4CC(CC(C4)C2)C3)cc(NC(=O)C23CC4CC(CC(C4)C2)C3)c1)N1CCCCC1,i,10*,-7,-0.41,i,nt
COc1ccc(C(=O)CSc2nc(N)nc(SC)c2C#N)cc1,i,i,-21,0.026,i,i
CC(C)NC(=S)NN=C1c2ccccc2-c2ccccc21,i,i,-11,3.2,i,i
CCc1nc(SCC(=O)N2CC(=O)Nc3ccccc32)c2c(C)c(C)sc2n1,i,i,-11,5.5*,i,i
Cc1ccc(NC(=O)C(C)N2CCOCC2)c(C(=O)c2ccccc2)c1 (centres undefined),i,i,1,0.015,i,i
O=C1CC(c2ccccc2)CC2=C1C=Nc1ccccc1N2 (centres undefined),i,i,-6,-0.76,i,i
CCCCN1CC[C@H]2C=CC[C@@H](C(=O)NCc3ccc(OC)cc3)[C@H]2C1=O,i,i,-5,nt,i,i
CC1CCc2c(sc3nc(C4CC4)nc(N4CCN(C(=O)c5ccco5)CC4)c23)C1 (centres undefined),i,6*,3,-0.13,i,i
COc1ccc2c(c1)c(CC(=O)Nc1cc(C)ccc1C)c(C)n2C(=O)c1ccc(Cl)cc1,i,i,-12,0.085,i,i
NC(=O)c1ccccc1N/C=C/C(=O)c1ccccc1,i,i,-17,-0.21,i,i
SMILES,KCNQ1 pot,KCNQ1 inh,hERG protect,KCC2 mod,KCNK9 block,KCNK3 inh
O=C(COc1ccc(Br)cc1)N1CCc2ccccc2C1,i,i,-12,-1.8,i,i
CN(C)c1ccc2c(c1)OC(N)=C(C#N)C2c1cccc(F)c1 (centres undefined),i,i,-21,-1.2,-6.8*,-11*
COc1ccc(/C=N/NC(=S)Nc2cccc(C(=O)O)c2)cc1,i,i,-2,-0.15,i,i
Cc1nn(-c2ccccc2)c(Cl)c1/C=N/NC(=O)c1ccc(CNc2ccccc2)o1,i,i,-9,-1.6,i,i
COc1cc(OC)c(NC(=S)Nc2cc(Cl)cc(Cl)c2)cc1Cl,i,10*,-11,1.5,i,i
NC(=O)COC(=O)c1ccc(Cl)c(S(=O)(=O)N(Cc2ccccc2)c2ccc(Cl)cc2)c1,i,i,-8,-2.1,i,i
COc1ccccc1Cn1c(/C=C/c2ccccc2)nc2ccccc21,i,i,-7,-0.038,-7*,i
CCCC(=O)Nc1ccc(C(=O)Nc2cc(C(F)(F)F)ccc2Cl)cc1,i,i,-5,0.38,i,i
c1ccc2c(N3CCCCCC3)nc(-c3ccncc3)nc2c1,i,i,-16,-0.91,-6.6*,i
CC(=O)c1cccc(NC(=O)/C(=C\c2ccco2)NC(=O)c2ccco2)c1,i,i,-13,nt,i,i
CCCc1ccc(/C=C2\C(=O)c3ccccc3C(O)=C2C(=O)OCC)cc1,8*,i,-9,nt,i,nt
C/C(=N\NC(=O)c1ccc(NS(=O)(=O)c2cccs2)cc1)c1ccc(C(C)(C)C)cc1,i,i,-6,-0.16,i,i
Nn1c(SCC(=O)Nc2ccc(F)cc2)nnc1C1CCCCC1,i,i,4.9*,1.3,i,i
CC(C)(C)NC(=O)CSc1nnc(-c2ccco2)n1Cc1ccco1,i,i,4.9*,-0.014,i,i
O=C(O)CCC(=O)N1CCc2cc(S(=O)(=O)NCc3ccc(Cl)cc3)ccc21,i,i,-9,nt,i,i
COc1ccc(CNC(=O)C(OC(=O)c2cccs2)C(C)C)cc1 (centres undefined),i,i,-4,nt,i,i
O=C(Nc1cccc(NC(=O)c2cccs2)c1)c1ccc(F)cc1,i,i,-4,nt,-7.4*,i
O=C(N/N=C\c1cn(-c2ccccc2)nc1-c1ccccc1)c1ccc2c(c1)OCO2,i,i,-36,0.098,-6.8*,i
O=C(N/N=C1\CCc2ccccc21)c1ccccc1O,i,i,-4,0.84,i,i

# From PubChem
